Calls of active or inactive are those of the source. No cut-off for these calls is given here. Some results are limits rather than exact numbers.

Our source for the IC50, AC50 and Activity values is ChEMBL document CHEMBL1155236, “Identification of biphenyl-based hybrid molecules able to decrease the intracellular level of Bcl-2 protein in Bcl-2 overexpressing leukemia cells” (J Med Chem, 2009).

Assay [1] has as its system K562. The assay can be described thus: Antiproliferative activity against human K562 cells after 48 hrs by trypan blue method. Format: functional, cell-based. Conditions: K562, 48 h. Summed up:
(§1)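 Growth inhibition read by counting cells with an automatic cell counter after 48 h of compound exposure. IC50 is the concentration inhibiting 50% of cell growth.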

Assay [2] has as its system HL-60. The assay can be described thus: Antiproliferative activity against human HL60 cells after 48 hrs by trypan blue method. Format: functional, cell-based. Particulars: HL-60, 48 h. Summed up:
as §1

For assay [3], the system named is HL-60. The assay can be described thus: Induction of apoptosis in human HL60 cells assessed as morphological changes after 48 hrs by annexin V assay. Format: functional, cell-based. Particulars: HL-60, 48 h, read-out: AC50. Summed up: (§2)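 HL60 or K562 cells treated for 48 h. Apoptosis scored by morphological assay and annexin V test. AC50 is the concentration inducing apoptosis in 50% of cells.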

For assay [4], the system named is K562. In words: Induction of apoptosis in human K562 cells assessed as morphological changes after 48 hrs by annexin V assay. Format: functional, cell-based. Conditions: K562, 48 h, read-out: AC50. Summed up:
as §2

In assay [5] the test system is K562. In words: Induction of apoptosis in human K562 cells assessed as decrease in Bcl-2 expression at 30 uM after 24 hrs by flow cytometry. Also noted: scale not given: the % may be the effect or the level left. Format: functional. In outline:
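K562 cells cultured 24 h with compound at 30 μM or without (control). Intracellular Bcl-2 read by flow cytometry after staining with FITC-conjugated anti-Bcl-2 monoclonal antibody. Treated histograms compared with control histograms.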

The nature of assay [6]: Cytotoxicity against human lymphocytes after 48 hrs by trypan blue method. Format: cell-based. Particulars: Lymphocyte, read-out: IC50. Summed up:
as §1

Assay [7] deals with K562. The assay can be described thus: Cell cycle arrest in human K562 cells by accumulation at G2/M phase at 30 uM after 72 hrs using propidium iodide staining by FACS. Format: functional. In outline:
(§3)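 K562 cells treated for 24, 48 or 72 h. Cells stained with propidium iodide and cell-cycle phase distribution analysed by flow cytometry against untreated cells. The sub-G0–G1 peak was taken as apoptotic.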
(In general: In flow cytometry, cells or beads pass a laser one at a time.)

In assay [8] the test system is K562. The assay can be described thus: Cell cycle arrest in human K562 cells by accumulation at sub-G1 (apoptotic) phase at 30 uM after 48 hrs using propidium iodide staining by FACS. Format: functional. In outline: as §3
The subject of assay [9] is K562. The assay can be described thus: Cell cycle arrest in human K562 cells by accumulation at S phase at 30 uM after 24 hrs using propidium iodide staining by FACS. Format: functional. Summed up: as §3
Assay [10] relates to K562. The assay can be described thus: Cell cycle arrest in human K562 cells by accumulation at G2/M phase at 30 uM after 24 hrs using propidium iodide staining by FACS. Format: functional. Summed up: as §3
For assay [11], the system named is K562. The assay can be described thus: Cell cycle arrest in human K562 cells by accumulation at sub-G1 (apoptotic) phase at 30 uM after 24 hrs using propidium iodide staining by FACS. Format: functional. In outline:
as §3

Assay [12] relates to K562. The assay can be described thus: Cell cycle arrest in human K562 cells by accumulation at G1 phase at 30 uM after 48 hrs using propidium iodide staining by FACS. Format: functional. Summed up:
as §3

Assay [13] concerns K562. The assay can be described thus: Cell cycle arrest in human K562 cells by accumulation at G1 phase at 30 uM after 72 hrs using propidium iodide staining by FACS. Format: functional. In outline: as §3
Assay [14] has as its system K562. In words: Cell cycle arrest in human K562 cells by accumulation at G2/M phase at 30 uM after 48 hrs using propidium iodide staining by FACS. Format: functional. Summed up:
as §3

Assay [15] has as its system K562. In words: Cell cycle arrest in human K562 cells by accumulation at S phase at 30 uM after 48 hrs using propidium iodide staining by FACS. Format: functional. Summed up:
as §3

The subject of assay [16] is K562. In words: Cell cycle arrest in human K562 cells by accumulation at S phase at 30 uM after 72 hrs using propidium iodide staining by FACS. Format: functional. Summed up: as §3
For assay [17], the system named is K562. The assay can be described thus: Cell cycle arrest in human K562 cells by accumulation at G1 phase at 30 uM after 24 hrs using propidium iodide staining by FACS. Format: functional. In outline: as §3
The subject of assay [18] is K562. The assay can be described thus: Cell cycle arrest in human K562 cells by accumulation at sub-G1 (apoptotic) phase at 30 uM after 72 hrs using propidium iodide staining by FACS. Format: functional. In outline: as §3
Assay [19] relates to HL-60. In words: Induction of apoptosis in human HL60 cells assessed as induction of cell differentiation marker CD61 expression at 10 uM after 120 hrs by flow cytometry. Format: functional, cell-based. Summed up: (§4)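 HL60 or K562 cells exposed to 10 μM compound or no compound (control) for 120 h (5 days). Surface CD11c and CD61 read by flow cytometry with PE- or FITC-conjugated monoclonal antibodies. Treated cells compared with untreated cells.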

Assay [20] concerns HL-60. The assay can be described thus: Induction of apoptosis in human HL60 cells assessed as induction of cell differentiation marker CD11c expression at 10 uM after 120 hrs by flow cytometry. Format: functional, cell-based. Summed up:
as §4

In assay [21] the test system is K562. In words: Induction of apoptosis in human K562 cells assessed as induction of cell differentiation marker CD11c expression at 10 uM after 120 hrs by flow cytometry. Format: functional, cell-based. In outline:
as §4

The test system of assay [22] is K562. In words: Induction of apoptosis in human K562 cells assessed as induction of cell differentiation marker CD61 expression at 10 uM after 120 hrs by flow cytometry. Format: functional, cell-based. Summed up:
as §4

The subject of assay [23] is K562. The assay can be described thus: Cell cycle arrest in human K562 cells by accumulation at S phase at 130 uM after 24 hrs using propidium iodide staining by FACS. Format: functional. In outline: as §3
Assay [24] concerns K562. The assay can be described thus: Cell cycle arrest in human K562 cells by accumulation at G1 phase at 130 uM after 48 hrs using propidium iodide staining by FACS. Format: functional. Summed up:
as §3

Assay [25] concerns K562. In words: Cell cycle arrest in human K562 cells by accumulation at G1 phase at 130 uM after 72 hrs using propidium iodide staining by FACS. Format: functional. Summed up: as §3
In assay [26] the test system is K562. The assay can be described thus: Cell cycle arrest in human K562 cells by accumulation at S phase at 130 uM after 48 hrs using propidium iodide staining by FACS. Format: functional. Summed up:
as §3

The test system of assay [27] is K562. In words: Cell cycle arrest in human K562 cells by accumulation at G2/M phase at 130 uM after 72 hrs using propidium iodide staining by FACS. Format: functional. In outline:
as §3

For assay [28], the system named is K562. In words: Cell cycle arrest in human K562 cells by accumulation at G2/M phase at 130 uM after 48 hrs using propidium iodide staining by FACS. Format: functional. Summed up: as §3
In assay [29] the test system is K562. In words: Cell cycle arrest in human K562 cells by accumulation at G1 phase at 130 uM after 24 hrs using propidium iodide staining by FACS. Format: functional. Summed up: as §3
Assay [30] relates to K562. The assay can be described thus: Cell cycle arrest in human K562 cells by accumulation at A phase at 130 uM after 48 hrs using propidium iodide staining by FACS. Format: functional. In outline:
as §3

The subject of assay [31] is K562. The assay can be described thus: Cell cycle arrest in human K562 cells by accumulation at A phase at 130 uM after 24 hrs using propidium iodide staining by FACS. Format: functional. In outline:
as §3

For assay [32], the system named is K562. In words: Cell cycle arrest in human K562 cells by accumulation at G2/M phase at 130 uM after 24 hrs using propidium iodide staining by FACS. Format: functional. In outline:
as §3

In assay [33] the test system is K562. The assay can be described thus: Cell cycle arrest in human K562 cells by accumulation at A phase at 130 uM after 72 hrs using propidium iodide staining by FACS. Format: functional. In outline:
as §3

The subject of assay [34] is K562. The assay can be described thus: Cell cycle arrest in human K562 cells by accumulation at S phase at 130 uM after 72 hrs using propidium iodide staining by FACS. Format: functional. Summed up:
as §3

With `OCc1ccc(-c2cc(O)cc(O)c2)cc1`, the IC50 in assay [1] and in [2] was over 80 µM throughout. The AC50 in assay [3] and in assay [4] was over 80 µM in each case.
As to `O=C1C[C@H](c2ccc(O)cc2)C2(C(=O)c3ccccc3C2=O)[C@H](c2ccc(O)cc2)C1`, the figures for the IC50 in assay [1] and in assay [2] were 73 µM and 28 µM, respectively.
For `O=C1C[C@H](c2ccc(-c3ccc(O)cc3)cc2)C2(C(=O)c3ccccc3C2=O)[C@H](c2ccccc2)C1`, the Activity in assay [5] turned out to be 32.8%; in assay [7], 2%; in assay [8], 53%; in [9], 39%; in [10] it was 17%; in assay [11] it was 4%. In addition, the Activity in [12] turned out to be 35%; in assay [13], 34%; in assay [14], 4%; in assay [15], 61%; in [16] it was 61%; in assay [17], 44%. This compound also had an Activity in assay [18] of 55%. Moreover, the 50% inhibitory concentration (IC50) worked out at 8 µM in assay [1], 215 µM in [6] and 6 µM in assay [2]. The AC50 in assay [3] came to 11 µM; in assay [4], 25 µM.
Turning to `COc1ccc(-c2ccc([C@H]3CC(=O)C[C@@H](c4ccccc4)C34C(=O)c3ccccc3C4=O)cc2)cc1`, the IC50 in assay [1] and in assay [2] was over 100 µM throughout.
Take `CC1(C)OC(=O)C2(C(=O)O1)[C@@H](c1ccc(-c3ccc(-c4ccc(O)cc4)cc3)cc1)CC(=O)C[C@H]2c1ccccc1`: the Activity in assay [5] is 4.9%; in [7], 8%; in [8] it was 2%; in assay [9], 26%; in assay [10], 11%; in [11], 2%. Besides, the Activity is on record as 72% in assay [12]; 72% in assay [13]; 6% in assay [14]; 22% in assay [15]; 20% in assay [16]; 65% in assay [17]. The Activity in [18] is 2%. The IC50 stood at 8 µM in assay [1], 185 µM in assay [6] and 16 µM in assay [2]. Besides, the result in [19] and in assay [20] was Active. Further, the half-maximal activity concentration (AC50) in [3] was 32 µM; in assay [4], over 100 µM. For the same compound, the result in assay [21] and in assay [22] was inactive.
Turning to `CC1(C)OC(=O)C2(C(=O)O1)[C@@H](c1c[nH]c3ccccc13)CC(=O)C[C@H]2c1ccccc1`, the values for the IC50 in assay [1] and in assay [2] were over 100 µM and 62 µM, respectively.
For the compound `O=C1C[C@H](c2ccc(O)cc2)C2(C(=O)c3ccccc3C2=O)[C@H](c2ccccc2)C1`, the IC50 was 25 µM in [1] and 23 µM in [2].
As for `O=C1C[C@H](c2ccccc2)C2(C(=O)c3ccccc3C2=O)[C@H](c2ccccc2)C1`, the Activity in assay [23] is 61%; in assay [24], 26%; in [25], 7%; in [26] it was 40%; in assay [27] it was 72%; in [28], 34%. Besides, the Activity in assay [29] is 27%; in [30] it was 18%; in assay [31] it was 13%; in assay [32], 12%; in assay [33], 20%; in assay [34], 21%. The results for the IC50 in assay [1] and in assay [2] were 98 µM and 20 µM, respectively.

What is called IC50 is the concentration that inhibits the measured activity by half. What is called AC50 is the midpoint of the concentration-response curve, whichever way the signal moves.
